In ChEMBL document CHEMBL1143386, “Prodrugs of perzinfotel with improved oral bioavailability” (J Med Chem, 2009):
Active and inactive are the calls of the source.

Legend:
[1] = Tmax in Sprague-Dawley rat at 30 mg/kg, po; assay type: ADME, organism-based; parameters: dose 30 mg/kg, route oral; details: in vivo
Procedure, shortened: (§1)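 Male Sprague-Dawley rats fasted about 16 h, then dosed by oral gavage at 30 mg/kg as a suspension in 2% Tween-80/0.5% methylcellulose in water. Plasma sampled at 0–6 h (n = 2–3 per time point) and stabilized with acetic acid and KF. Samples acidified, extracted into n-butanol, and analysed by LC-MS.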

[2] = Cmax in Sprague-Dawley rat at 30 mg/kg, po; assay type: ADME, organism-based; parameters: dose 30 mg/kg, route oral; details: in vivo; procedure, shortened: as §1
[3] = AUC (0 to 4 hrs) in Sprague-Dawley rat at 30 mg/kg, po; assay type: ADME, organism-based; parameters: time < 4 hr, dose 30 mg/kg, route oral; details: plasma
Procedure, shortened: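 Male Sprague-Dawley rats given a single oral gavage dose, suspended in 2% Tween-80/0.5% methylcellulose in sterile water at 1 mL/kg. Plasma sampled at 0, 0.25, 0.5, 1, 2, 4 and 6 h; n = 2 at 0, 2, 4, 6 h and n = 3 at 0.25, 0.5, 1 h. Samples were stabilized with acetic acid/KF, acidified, extracted into n-butanol and quantified by LC/MS.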

[4] = test system: Brain; test: Biodistribution in Sprague-Dawley rat brain at 30 mg/kg, po after 0.167 hrs; assay type: ADME, organism-based; parameters: dose 30 mg/kg, route oral; details: in vivo
Procedure, shortened: (§2)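 Male Sprague-Dawley rats given [14C]-labelled compound by oral gavage (parent at 30 mg/kg, prodrug at 10 mg/kg). Blood, plasma and brain taken at 0.167, 0.5, 1, 4, 8 and 24 h (n = 3 rats/time point). Total radioactivity measured in each matrix. Metabolite profiles from HPLC with in-line radioactivity detection.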

[5] = test system: Blood; test: Biodistribution in Sprague-Dawley rat blood at 30 mg/kg, po after 0.5 hrs; assay type: ADME, organism-based; parameters: dose 30 mg/kg, route oral; details: in vivo; procedure, shortened: as §2
[6] = test system: Plasma; test: Biodistribution in Sprague-Dawley rat plasma at 30 mg/kg, po after 0.5 hrs; assay type: ADME, organism-based; parameters: dose 30 mg/kg, route oral; details: in vivo; procedure, shortened: as §2
[7] = test system: Brain; test: Biodistribution in Sprague-Dawley rat brain at 30 mg/kg, po after 0.5 hrs; assay type: ADME, organism-based; parameters: dose 30 mg/kg, route oral; details: in vivo; procedure, shortened: as §2
[8] = biological target: Glutamate NMDA receptor; test: Displacement of [3H]CGP-39653 from rat brain NMDA receptor
Procedure, shortened: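 Competitive displacement of [3H]CGP-39653 at the NMDA recognition site, using rat whole-brain membranes.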

[9] = biological target: T1, Glycine receptor subunit alpha-1 (Rattus norvegicus) (UniProt P07727); test: Displacement of [3H]glycine from rat brain strychnine sensitive glycine receptor at 100 uM
T1 sequence (whole entry): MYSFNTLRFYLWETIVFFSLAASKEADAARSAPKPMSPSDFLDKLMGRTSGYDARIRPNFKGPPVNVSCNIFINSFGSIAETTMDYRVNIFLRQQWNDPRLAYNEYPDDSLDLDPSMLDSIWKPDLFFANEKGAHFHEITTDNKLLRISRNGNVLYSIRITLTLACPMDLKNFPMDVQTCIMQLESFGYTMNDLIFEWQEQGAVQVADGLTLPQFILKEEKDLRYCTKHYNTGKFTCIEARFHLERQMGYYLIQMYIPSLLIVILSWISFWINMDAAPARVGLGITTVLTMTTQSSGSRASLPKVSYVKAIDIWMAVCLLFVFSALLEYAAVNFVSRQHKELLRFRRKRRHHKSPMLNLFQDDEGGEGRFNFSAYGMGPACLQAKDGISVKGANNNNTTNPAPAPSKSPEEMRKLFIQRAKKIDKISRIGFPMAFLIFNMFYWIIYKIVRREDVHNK
Procedure, shortened: (§3)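 Inhibition of radioligand binding at 100 µM. [3H]glycine with rat whole-brain membranes, [3H]kainate with rat frontal cortex membranes, and [3H]AMPA with rat forebrain membranes.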

[10] = species: Rattus norvegicus; test: Displacement of [3H]kainic acid from kainate receptor in rat frontal cortex at 100 uM; assay type: tissue-based; procedure, shortened: as §3
[11] = species: Rattus norvegicus; test: Displacement of [3H]AMPA from AMPA receptor in rat forebrain membrane at 100 uM; assay type: cell membranes; procedure, shortened: as §3
[12] = test system: Rattus norvegicus; test: Antinociceptive activity in Sprague-Dawley rat assessed as reversal of PGE2-induced thermal hypersensitivity at 100 mg/kg after 0.5 hrs; assay type: functional, organism-based; parameters: dose 100 mg/kg
Procedure, shortened: (§4)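 Male Sprague-Dawley rats (200-250 g) fasted ~16 h and dosed orally in 2% Tween-80/0.5% methylcellulose (1 mL/kg) 0.5-48 h before intradermal PGE2 (0.1 mg in 50 µL). Tail-withdrawal latency was read 30 min later in water at 34-58 °C, with a 20 s cutoff. T10 from each rat's temperature-effect curve; within-subjects repeated-measures ANOVA, p < 0.05.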

[13] = species: Rattus norvegicus; test: Antinociceptive activity in Sprague-Dawley rat assessed as reversal of PGE2-induced thermal hypersensitivity after 0.5 hrs; assay type: functional; procedure, shortened: as §4
[14] = Half life in Sprague-Dawley rat at 30 mg/kg, po; assay type: ADME, organism-based; parameters: dose 30 mg/kg, route oral; details: in vivo; procedure, shortened: as §1
[15] = AUC (0 to last) in Sprague-Dawley rat at 30 mg/kg, po; details: plasma
[16] = test system: Blood; test: Biodistribution in Sprague-Dawley rat blood at 10 mg/kg, po after 0.167 hrs; details: in vivo
[17] = test system: Plasma; test: Biodistribution in Sprague-Dawley rat plasma at 10 mg/kg, po after 0.167 hrs; details: in vivo
[18] = Chemical stability at pH 1 after 4 hrs; assay type: physicochemical; details: buffer, read-out: Stability
Procedure, shortened: (§5)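 Compound at 0.01 mg/mL final in a 9:1 mix of aqueous buffer (pH 1.0, 4.5, 6.6 or 7.4) or simulated gastric fluid with acetonitrile, held at 37 °C in the autosampler. Injected every 4 h over 24 h onto C8 HPLC. Percent remaining from peak area at 304 nm, corrected by internal standard; products confirmed by LC/MS (-ESI).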

[19] = Chemical stability at pH 4.5 after 4 hrs; assay type: physicochemical; details: buffer, read-out: Stability; procedure, shortened: as §5
[20] = Chemical stability at pH 6.6 after 4 hrs; assay type: physicochemical; details: buffer, read-out: Stability; procedure, shortened: as §5
[21] = Chemical stability at pH 7.4 after 4 hrs; assay type: physicochemical; details: buffer, read-out: Stability; procedure, shortened: as §5
[22] = Chemical stability in simulated gastric fluid after 4 hrs; assay type: physicochemical; details: read-out: Stability; procedure, shortened: as §5

With O=c1c2c(c1=O)N(CCP(=O)(O)O)CCCN2 [PERZINFOTEL] as the molecule, how does the Tmax [1] read?
Its Tmax is 30 min.

What about the Cmax [2] of the same molecule?
The Cmax was 218 ng/mL.

What about the AUC(0-t) at 4 h [3] of the same molecule?
Its AUC(0-t) at 4 h is 342 ng·h/mL.

What about the Drug uptake [4] of the same molecule?
The Drug uptake was 88%.

And the Drug uptake [5]?
Its Drug uptake is 98%.

And the Drug uptake [6]?
The Drug uptake was 98%.

What about the Activity [7] of the same molecule?
Its Activity is 98%.

And the IC50 [8]?
The IC50 was 23 nM.

What about the Activity [9] of the same molecule?
The Activity was 33%.

What about the Activity [10] of the same molecule?
The Activity was 6%.

And the Activity [11]?
Its Activity is 17%.

What about the Activity [12] of the same molecule?
Its Activity is “Active”.

And the ED50 [13]?
Its ED50 is 35 mg/kg.

What about the half-life [14] of the same molecule?
Its half-life is 78 min.

And the AUC(0-last) [15]?
Its AUC(0-last) is 342 ng·h/mL.

And the Drug uptake [16]?
Its Drug uptake is 88%.

And the Drug uptake [17]?
The Drug uptake was 88%.

Which remaining at 4 h [18] does the source give for O=C(OCOP(=O)(CCN1CCCNc2c1c(=O)c2=O)OCOC(=O)C1CCCCC1)C1CCCCC1 here?
The remaining at 4 h was 89%.

What about the remaining at 4 h [19] of the same molecule?
The remaining at 4 h was 99.4%.

What about the remaining at 4 h [20] of the same molecule?
Its remaining at 4 h is 95%.

What about the remaining at 4 h [21] of the same molecule?
The remaining at 4 h was 94.4%.

What about the remaining at 4 h [22] of the same molecule?
The remaining at 4 h was 91.6%.
